For experiment [1], the target named is Metabotropic glutamate receptor 6 (Homo sapiens) (UniProt O15303). Nature of the experiment: Inhibition of mGluR6 expressed in CHO cells at 10 uM. The format is cell-based.
For experiment [2], the target named is Metabotropic glutamate receptor 1 (Homo sapiens) (UniProt Q13255). Nature of the experiment: Inhibition of mGluR1 expressed in CHO cells at 10 uM. The format is cell-based.
Experiment [3] deals with Metabotropic glutamate receptor 4 (Homo sapiens) (UniProt Q14833). Nature of the experiment: Inhibition of mGluR4 expressed in CHO cells at 10 uM. The experiment is classed as cell-based.
Sequence of Metabotropic glutamate receptor 4 (Homo sapiens) (Q14833 whole entry): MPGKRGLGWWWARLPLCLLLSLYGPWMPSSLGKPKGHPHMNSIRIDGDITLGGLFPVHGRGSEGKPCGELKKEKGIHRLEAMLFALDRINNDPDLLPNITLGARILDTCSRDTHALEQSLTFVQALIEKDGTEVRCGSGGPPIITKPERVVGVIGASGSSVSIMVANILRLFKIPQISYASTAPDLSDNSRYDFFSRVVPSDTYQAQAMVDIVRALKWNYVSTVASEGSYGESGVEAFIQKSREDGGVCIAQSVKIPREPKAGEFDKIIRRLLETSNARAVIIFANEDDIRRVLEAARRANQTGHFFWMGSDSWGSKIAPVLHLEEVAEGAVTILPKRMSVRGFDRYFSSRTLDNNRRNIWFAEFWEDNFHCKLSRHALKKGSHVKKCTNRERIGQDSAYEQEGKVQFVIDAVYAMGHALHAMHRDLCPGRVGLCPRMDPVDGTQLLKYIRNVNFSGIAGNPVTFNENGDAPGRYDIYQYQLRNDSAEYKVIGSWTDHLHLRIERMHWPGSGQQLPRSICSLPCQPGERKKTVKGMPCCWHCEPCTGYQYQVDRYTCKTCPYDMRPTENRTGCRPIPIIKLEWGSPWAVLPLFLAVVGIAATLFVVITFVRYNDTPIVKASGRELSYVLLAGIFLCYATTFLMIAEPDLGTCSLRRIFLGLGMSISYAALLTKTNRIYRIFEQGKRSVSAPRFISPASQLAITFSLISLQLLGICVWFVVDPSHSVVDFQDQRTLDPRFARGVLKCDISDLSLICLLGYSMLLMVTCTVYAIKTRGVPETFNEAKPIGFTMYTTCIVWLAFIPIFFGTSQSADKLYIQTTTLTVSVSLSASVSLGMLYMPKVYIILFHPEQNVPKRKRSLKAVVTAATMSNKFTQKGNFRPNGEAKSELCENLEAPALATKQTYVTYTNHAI
Experiment [4] has as its target Glutamate NMDA receptor (Rattus norvegicus) (UniProt P35439+Q00959+Q00960+Q00961+Q62645+Q8VHN2+Q9R1M7). Nature of the experiment: Displacement of [3H]MK801 from NMDA receptor in rat brain homogenate at 10 uM by scintillation counting. The format is tissue-based. In general terms: Loss of bound radioactivity is the signal in a displacement assay; it reports binding, not function.

Experiment [5] addresses Metabotropic glutamate receptor 2 (Homo sapiens) (UniProt Q14416). Nature of the experiment: Inhibition of mGluR2 expressed in CHO cells at 10 uM. The experiment is classed as cell-based.
Experiment [6] concerns the target Metabotropic glutamate receptor 8 (Homo sapiens) (UniProt O00222). Nature of the experiment: Inhibition of mGluR8 expressed in CHO cells at 10 uM. The experiment is classed as cell-based.
Experiment [7] has as its target T1, Metabotropic glutamate receptor 5 (Rattus norvegicus, UniProt P31424). Nature of the experiment: Displacement of [3HMPEP from rat cloned mGluR5 expressed in HEK293T cells by scintillation counting. The experiment is classed as cell-based, HEK-293T. In a few lines:
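Radioligand displacement with [3H]MPEP, run through the NIMH Psychoactive Drug Screening Program. Receptor source was rat brain membranes or HEK293-T cells transfected with cloned rat mGluR5 cDNA. Ki reported as ±SEM.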

In experiment [8] the target is T1, Metabotropic glutamate receptor 5. Nature of the experiment: Antagonist activity at rat mGluR5 expressed in HEK293A cells assessed as inhibition of glutamate-induced calcium flux preincubated for 140 secs before glutamate challenge by calcium fluorescence assay. The experiment is classed as functional, cell-based, HEK293-A. Put shortly: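 Functional read-out was receptor-induced intracellular calcium release, detected by calcium fluorescence. A kinetic imaging plate reader recorded calcium levels simultaneously in every well of 384-well plates. IC50 reported as ±SEM.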
(In general: Calcium flux is commonly read through the fluorescence of an indicator in the cells.)

The target of experiment [9] is Metabotropic glutamate receptor 5 (Rattus norvegicus) (UniProt P31424). Particulars: HEK293-A, 0.0001 to 100 uM.

SMILES strings stand for the structures. Calls of active or inactive are those of the source. The calls are words filed in the database; no cut-off is given here.

T1 sequence (P31424 whole entry): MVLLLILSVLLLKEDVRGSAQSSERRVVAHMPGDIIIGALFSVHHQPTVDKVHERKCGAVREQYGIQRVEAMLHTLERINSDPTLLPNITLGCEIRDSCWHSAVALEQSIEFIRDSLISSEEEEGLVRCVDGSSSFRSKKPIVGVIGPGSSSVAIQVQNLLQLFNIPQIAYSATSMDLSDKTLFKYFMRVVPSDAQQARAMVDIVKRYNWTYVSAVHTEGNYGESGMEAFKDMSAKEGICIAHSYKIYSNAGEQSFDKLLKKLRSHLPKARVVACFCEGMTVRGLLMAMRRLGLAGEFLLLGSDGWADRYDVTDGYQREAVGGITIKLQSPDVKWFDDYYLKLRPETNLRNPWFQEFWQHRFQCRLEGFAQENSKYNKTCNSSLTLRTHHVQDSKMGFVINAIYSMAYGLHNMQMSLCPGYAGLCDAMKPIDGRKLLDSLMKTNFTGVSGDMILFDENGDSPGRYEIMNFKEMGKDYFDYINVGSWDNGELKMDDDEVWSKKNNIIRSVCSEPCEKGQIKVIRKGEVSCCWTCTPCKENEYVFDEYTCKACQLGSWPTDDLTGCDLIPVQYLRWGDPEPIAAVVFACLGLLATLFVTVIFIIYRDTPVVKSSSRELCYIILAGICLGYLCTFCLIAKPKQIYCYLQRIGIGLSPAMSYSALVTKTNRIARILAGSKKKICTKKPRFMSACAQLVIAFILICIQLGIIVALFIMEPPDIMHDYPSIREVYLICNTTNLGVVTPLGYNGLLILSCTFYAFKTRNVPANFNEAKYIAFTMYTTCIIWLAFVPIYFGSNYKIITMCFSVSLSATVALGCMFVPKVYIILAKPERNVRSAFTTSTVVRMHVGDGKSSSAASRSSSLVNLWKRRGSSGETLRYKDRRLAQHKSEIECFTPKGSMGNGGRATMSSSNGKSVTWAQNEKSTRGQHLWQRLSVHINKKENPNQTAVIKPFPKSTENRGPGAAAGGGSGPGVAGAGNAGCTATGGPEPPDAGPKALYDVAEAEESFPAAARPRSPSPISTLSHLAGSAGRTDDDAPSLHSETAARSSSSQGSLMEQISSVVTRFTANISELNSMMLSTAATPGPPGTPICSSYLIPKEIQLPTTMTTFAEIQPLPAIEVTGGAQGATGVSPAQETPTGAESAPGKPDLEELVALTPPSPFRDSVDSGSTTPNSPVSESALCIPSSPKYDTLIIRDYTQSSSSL
Sequence of Metabotropic glutamate receptor 1 (Homo sapiens) (Q13255 19-1194 limits assumed): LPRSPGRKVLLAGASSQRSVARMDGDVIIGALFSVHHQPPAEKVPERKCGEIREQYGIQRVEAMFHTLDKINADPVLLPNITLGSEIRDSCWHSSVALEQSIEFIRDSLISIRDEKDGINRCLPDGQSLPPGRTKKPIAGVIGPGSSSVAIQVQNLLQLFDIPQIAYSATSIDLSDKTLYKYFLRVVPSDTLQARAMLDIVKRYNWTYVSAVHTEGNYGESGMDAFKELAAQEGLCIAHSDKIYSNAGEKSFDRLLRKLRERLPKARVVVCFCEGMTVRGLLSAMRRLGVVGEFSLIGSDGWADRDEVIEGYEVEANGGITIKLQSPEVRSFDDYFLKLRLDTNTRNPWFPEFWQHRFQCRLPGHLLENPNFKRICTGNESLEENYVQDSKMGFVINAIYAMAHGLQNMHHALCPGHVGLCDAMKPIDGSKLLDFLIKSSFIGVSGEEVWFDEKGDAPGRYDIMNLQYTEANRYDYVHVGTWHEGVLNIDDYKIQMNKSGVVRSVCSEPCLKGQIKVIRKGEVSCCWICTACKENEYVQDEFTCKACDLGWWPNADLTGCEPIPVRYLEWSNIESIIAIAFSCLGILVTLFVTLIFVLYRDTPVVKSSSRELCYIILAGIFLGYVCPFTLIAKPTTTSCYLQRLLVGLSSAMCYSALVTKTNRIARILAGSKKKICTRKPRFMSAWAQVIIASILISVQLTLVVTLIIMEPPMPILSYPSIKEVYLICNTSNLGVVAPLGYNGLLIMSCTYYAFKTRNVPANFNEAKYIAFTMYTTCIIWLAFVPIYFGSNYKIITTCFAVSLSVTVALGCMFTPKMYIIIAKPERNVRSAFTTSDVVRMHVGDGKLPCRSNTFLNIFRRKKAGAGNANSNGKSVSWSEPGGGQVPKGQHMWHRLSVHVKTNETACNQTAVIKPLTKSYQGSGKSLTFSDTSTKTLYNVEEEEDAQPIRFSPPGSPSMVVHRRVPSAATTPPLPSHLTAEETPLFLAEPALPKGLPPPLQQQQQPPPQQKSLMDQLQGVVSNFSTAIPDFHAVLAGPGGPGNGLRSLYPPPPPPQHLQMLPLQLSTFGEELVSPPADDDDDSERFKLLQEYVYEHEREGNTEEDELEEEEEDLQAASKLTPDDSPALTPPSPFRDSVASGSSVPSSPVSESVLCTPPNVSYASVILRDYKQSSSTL
Sequence of Metabotropic glutamate receptor 2 (Homo sapiens) (Q14416 19-872 limits assumed): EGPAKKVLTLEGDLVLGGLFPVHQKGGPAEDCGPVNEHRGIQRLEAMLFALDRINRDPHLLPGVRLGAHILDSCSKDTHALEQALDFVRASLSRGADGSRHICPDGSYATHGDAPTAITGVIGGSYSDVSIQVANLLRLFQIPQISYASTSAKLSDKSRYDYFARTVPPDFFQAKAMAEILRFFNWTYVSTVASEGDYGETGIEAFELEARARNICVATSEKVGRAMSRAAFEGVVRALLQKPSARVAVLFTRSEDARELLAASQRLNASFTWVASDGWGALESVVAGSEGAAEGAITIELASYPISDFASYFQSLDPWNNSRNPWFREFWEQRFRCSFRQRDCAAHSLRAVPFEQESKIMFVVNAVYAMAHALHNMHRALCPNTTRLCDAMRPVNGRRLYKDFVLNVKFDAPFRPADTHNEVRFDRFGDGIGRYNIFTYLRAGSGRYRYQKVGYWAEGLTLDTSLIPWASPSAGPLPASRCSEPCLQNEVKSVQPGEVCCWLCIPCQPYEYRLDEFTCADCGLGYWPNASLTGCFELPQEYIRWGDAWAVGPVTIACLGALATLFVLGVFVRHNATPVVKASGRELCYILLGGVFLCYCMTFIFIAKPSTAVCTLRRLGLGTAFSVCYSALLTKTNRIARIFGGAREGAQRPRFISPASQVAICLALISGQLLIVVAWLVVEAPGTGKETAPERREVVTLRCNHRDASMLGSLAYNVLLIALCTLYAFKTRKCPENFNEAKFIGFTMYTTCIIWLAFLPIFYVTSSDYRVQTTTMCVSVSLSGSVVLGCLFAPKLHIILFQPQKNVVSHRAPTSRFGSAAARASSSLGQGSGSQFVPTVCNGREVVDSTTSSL
Sequence of Metabotropic glutamate receptor 6 (Homo sapiens) (O15303 whole entry): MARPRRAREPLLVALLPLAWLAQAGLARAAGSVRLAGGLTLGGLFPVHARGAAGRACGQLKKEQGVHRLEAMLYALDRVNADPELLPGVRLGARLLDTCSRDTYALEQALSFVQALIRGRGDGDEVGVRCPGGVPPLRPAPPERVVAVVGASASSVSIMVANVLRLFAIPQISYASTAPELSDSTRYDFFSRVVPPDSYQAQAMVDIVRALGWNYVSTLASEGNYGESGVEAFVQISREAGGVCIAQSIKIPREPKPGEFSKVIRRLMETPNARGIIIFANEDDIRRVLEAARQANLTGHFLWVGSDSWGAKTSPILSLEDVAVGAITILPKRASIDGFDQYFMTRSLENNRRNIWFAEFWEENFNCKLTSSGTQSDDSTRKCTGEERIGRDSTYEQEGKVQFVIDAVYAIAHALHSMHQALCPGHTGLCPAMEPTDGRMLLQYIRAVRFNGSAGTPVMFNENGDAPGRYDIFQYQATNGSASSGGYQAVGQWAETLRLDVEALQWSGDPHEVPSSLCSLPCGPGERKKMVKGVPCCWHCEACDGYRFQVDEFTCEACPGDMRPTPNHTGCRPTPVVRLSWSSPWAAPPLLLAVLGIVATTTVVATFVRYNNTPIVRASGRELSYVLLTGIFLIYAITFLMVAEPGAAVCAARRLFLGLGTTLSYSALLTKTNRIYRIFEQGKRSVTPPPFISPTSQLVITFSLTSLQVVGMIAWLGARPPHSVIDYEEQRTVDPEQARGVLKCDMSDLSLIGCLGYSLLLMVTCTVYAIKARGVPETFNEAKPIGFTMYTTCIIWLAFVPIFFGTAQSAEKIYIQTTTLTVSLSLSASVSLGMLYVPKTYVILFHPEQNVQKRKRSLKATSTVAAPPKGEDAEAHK

Take `Cc1ccc2ccc(-c3ccc(-c4ccccc4)c(C#N)c3)cc2n1`: the inhibition in experiment [1], in experiment [2], in experiment [3], in experiment [5] and in [6] was under 50% each time. Moreover, in experiment [4], the outcome was inactive. Also, the Ki – broadly, a measure of affinity in units of concentration, obtained from inhibition or displacement – in experiment [7] is 97 nM. For the same molecule, the concentration for half-maximal inhibition (IC50) (usually the midpoint of a concentration-inhibition curve) in experiment [8] worked out at 1250 nM.
As to `Cc1ccc2ccc(-c3cnc(-c4ccccc4)c(C#N)c3)cc2n1`, the inhibition in experiment [1], in experiment [2], in experiment [3], in experiment [5] and in [6] was under 50% in each case. Also, the outcome in [4] was inactive. The molecule also registered a Ki in experiment [7] of 97 nM. Also, the IC50 in experiment [8] is 81 nM.
As to `Cc1cccc(C#Cc2cncc(C#N)c2)n1`, the inhibition in experiment [1], in experiment [2], in [3], in experiment [5] and in experiment [6] was under 50% throughout. Moreover, the result in experiment [4] was inactive. Further, in experiment [7], the affinity corresponds to a Ki of 1.5 nM. Besides, the IC50 in experiment [8] is 13 nM.
In the case of `Cc1nc2cc(-c3ccc(OCc4ccccc4)c(C#N)c3)ccc2s1`, the inhibition in experiment [1], in experiment [2], in experiment [3], in [5] and in experiment [6] was under 50% in each case. For the same molecule, the outcome in [4] was inactive. This molecule also showed an inhibition constant Ki in experiment [7] of 7130 nM. The IC50 in [8] is over 10000 nM.
For `Cc1ccc2ccc(-c3ccc(OCc4ccccc4)c(C#N)c3)cc2n1`, the inhibition in experiment [1], in experiment [2], in [3], in [5] and in experiment [6] was under 50% each time. For the same molecule, the result in experiment [4] was inactive. Moreover, the Ki in experiment [7] turned out to be 1040 nM. In addition, the IC50 in experiment [8] was over 10000 nM.
In the case of `Cc1ccc2ccc(-c3ccc(O)c(C#N)c3)cc2n1`, the inhibition in experiment [1], in experiment [2], in experiment [3], in experiment [5] and in experiment [6] was under 50% each time. In addition, in experiment [4], the result was inactive. In addition, in experiment [7], the Ki was over 10000 nM. For the same molecule, the IC50 in experiment [8] is over 10000 nM.
Consider `Cc1ccc2ccc(-c3ccc(-c4cccnc4)c(C#N)c3)cc2n1`, for which the inhibition in experiment [1], in experiment [2], in [3], in experiment [5] and in experiment [6] was under 50% throughout. The outcome in experiment [4] was inactive. Also, affinity in experiment [7] was put at a Ki of 730 nM. For the same molecule, in [8], the half-maximal inhibitory concentration (IC50) came out at 1340 nM.
On to `Cc1ccc2ccc(-c3cnc(Cl)c(C#N)c3)cc2n1`, for which the inhibition – broadly, how much of the control response was suppressed – in [1] is under 50%; in experiment [2] it was under 50%; in experiment [3], under 50%; in experiment [5] it was under 50%; in experiment [9], 50%; in [6], under 50%. For the same molecule, the result in experiment [4] was inactive. In addition, the Ki in experiment [7] was over 10000 nM. Further, the IC50 in experiment [8] was found to be 3310 nM.
As to `COCOc1ccc(-c2ccc3ccc(C)nc3c2)cc1C#N`, the inhibition in experiment [1], in [2], in experiment [3], in experiment [5] and in [6] was under 50% throughout. For the same molecule, the outcome in experiment [4] was inactive. This molecule had a Ki in [7] of 596 nM. In experiment [8], the IC50 worked out at 294 nM.
As to `Cc1nc2cc(-c3cccc(C#N)c3)ccc2s1`, the inhibition in experiment [1], in experiment [2], in experiment [3], in experiment [5] and in experiment [6] was under 50% throughout. In addition, the result in experiment [4] was inactive.
`Cc1nc2cc(-c3ccc(OS(=O)(=O)C(F)(F)F)c(C#N)c3)ccc2s1`: the inhibition in experiment [1], in experiment [2], in experiment [3], in experiment [5] and in [6] was under 50% in each case. Further, in experiment [4], the result was inactive. The molecule further displayed a Ki in experiment [7] of 862 nM. Moreover, in experiment [8], the IC50 is 7840 nM.
As to `Cc1ccc2ccc(-c3ccc(Cl)cc3C#N)cc2n1`, the inhibition in experiment [1], in [2], in experiment [3], in experiment [5] and in experiment [6] was under 50% each time. Further, the outcome in experiment [4] was inactive. The Ki in experiment [7] came out at 4720 nM. For the same molecule, in experiment [8], the IC50 amounted to 9150 nM.
Regarding `Cc1ccc2ccc(-c3ccc(-c4ccc(F)cc4)c(C#N)c3)cc2n1`, the inhibition in experiment [1], in experiment [2], in [3], in experiment [5] and in experiment [6] was under 50% throughout. The result in [4] was inactive. Affinity in experiment [7] was put at a Ki of 64 nM. For the same molecule, the IC50 in [8] is 692 nM.
Take `Cc1nc2cc(-c3ccc(-c4ccc(F)cc4)c(C#N)c3)ccc2s1`: the inhibition in [1], in experiment [2], in experiment [3], in experiment [5] and in [6] was under 50% each time. Further, in experiment [4], the result was inactive. In experiment [7], this molecule had a Ki of 4680 nM. In experiment [8], the IC50 was over 10000 nM.
In the case of `Cc1nc(C#Cc2cccnc2)cs1`, the inhibition in experiment [1], in experiment [2], in experiment [3], in experiment [5] and in [6] was under 50% throughout. In addition, the result in [4] was inactive.

For the origin of these results see ChEMBL document CHEMBL1158569, “Structure-activity relationships in a novel series of 7-substituted-aryl quinolines and 5-substituted-aryl benzothiazoles at the metabotropic glutamate receptor subtype 5” (Bioorg Med Chem, 2010).
